In ChEMBL document CHEMBL3875169, “Synthesis, in vitro anticancer and antibacterial activities and in silico studies of new 4-substituted 1,2,3-triazole-coumarin hybrids” (Eur J Med Chem, 2016):
Values after ≈ are worked out from the molar mass of the structure shown.

How the values were obtained:
[1] = Growth inhibition of human A549 cells after 72 hrs by MTT assay; format: functional, cell-based; conditions: A549, 72 h
Summary of the method: (§1)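 Monolayers in DMEM with 10% FBS, 2 mM L-glutamine and penicillin/streptomycin, 37 °C, 5% CO2; 5000 cells/well seeded day 0. Compounds added as five 10-fold dilutions (0.01–100 µM), DMSO ≤0.1%, for 72 h. MTT absorbance converted to percentage growth (NIH formulas); IC50 by linear regression between bracketing concentrations, highest concentration reported with ">" when not reached. Quadruplicate points, three experiments.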

[2] = Growth inhibition of human HeLa cells after 72 hrs by MTT assay; format: functional, cell-based; summary of the method: as §1
[3] = Growth inhibition of human SW620 cells after 72 hrs by MTT assay; format: functional, cell-based; conditions: SW-620, 72 h; summary of the method: as §1
[4] = Growth inhibition of human WI38 cells after 72 hrs by MTT assay; format: cell-based; conditions: WI-38, 72 h; summary of the method: as §1
[5] = Growth inhibition of human CFPAC-1 cells after 72 hrs by MTT assay; format: functional, cell-based; conditions: CFPAC-1, 72 h; summary of the method: as §1
[6] = Growth inhibition of human HepG2 cells after 72 hrs by MTT assay; format: functional, cell-based; conditions: HepG2, 72 h; summary of the method: as §1
[7] = tested on: Enterococcus faecalis; assay: Antibacterial activity against Enterococcus faecalis after 16 to 20 hrs by broth microdilution method; format: functional
Summary of the method: (§2)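 Broth microdilution per CLSI in cation (Ca2+, Mg2+)-adjusted Mueller-Hinton broth; compounds in serial two-fold dilutions, 256–0.25 µg/mL; direct colony suspension inoculum, final 5 x 10^5 CFU/mL; 35 ± 2 °C, 16–20 h, ambient air. MIC is the lowest concentration completely inhibiting visible growth versus growth control; with trailing, endpoint read at ≥80% growth reduction. E. coli ATCC 25922 and P. aeruginosa ATCC 27853 served as QC.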

[8] = tested on: Klebsiella pneumoniae; assay: Antibacterial activity against ESBL-producing Klebsiella pneumoniae ATCC 27736 after 16 to 20 hrs by broth microdilution method; format: functional; summary of the method: as §2
[9] = tested on: Pseudomonas aeruginosa; assay: Antibacterial activity against Pseudomonas aeruginosa ATCC 27853 after 16 to 20 hrs by broth microdilution method; format: functional; summary of the method: as §2
[10] = tested on: Acinetobacter baumannii; assay: Antibacterial activity against Acinetobacter baumannii ATCC 19606 after 16 to 20 hrs by broth microdilution method; format: functional; summary of the method: as §2
[11] = tested on: Escherichia coli; assay: Antibacterial activity against Escherichia coli ATCC 25925 after 16 to 20 hrs by broth microdilution method; format: functional; conditions: read-out: MIC=>80; summary of the method: as §2
[12] = tested on: Staphylococcus aureus; assay: Antibacterial activity against Staphylococcus aureus ATCC 25923 after 16 to 20 hrs by broth microdilution method; format: functional; summary of the method: as §2

SMILES	IC50 [1]	IC50 [2]	IC50 [3]	IC50 [4]	IC50 [5]	IC50 [6]	MIC80 [7]	MIC80 [8]	MIC80 [9]	MIC80 [10]	MIC [11]	MIC80 [12]
CC(C)(C)OC(=O)N1CCN(C(=S)SCc2cn(Cc3cc(=O)oc4cc(O)ccc34)nn2)CC1	35.4 µM	48 µM	> 100 µM	2.82 µM	88.5 µM	56.9 µM	–	–	–	–	–	–
Cc1ccc2nc(-c3ccc(NCc4cn(Cc5cc(=O)oc6cc(O)ccc56)nn4)cc3)sc2c1	16.2 µM	7.26 µM	90 µM	–	10.5 µM	52.8 µM	–	–	–	–	–	–
Cn1c(-c2cn(Cc3cc(=O)oc4cc(O)ccc34)nn2)nc2ccccc21	> 100 µM	49.1 µM	> 100 µM	–	76.5 µM	70.7 µM	–	–	–	–	–	–
CC(C)(C)c1cn(Cc2cc(=O)oc3cc(O)ccc23)nn1	67.6 µM	81.1 µM	> 100 µM	–	> 100 µM	> 100 µM	128 µg/mL (≈ 428 µM)	> 256 µg/mL	> 256 µg/mL	> 256 µg/mL	> 256 µg/mL	> 256 µg/mL
O=c1cc(Cn2cc(CNS(=O)(=O)c3ccc([N+](=O)[O-])cc3)nn2)c2ccc(O)cc2o1	> 100 µM	> 100 µM	> 100 µM	< 0.01 µM	> 100 µM	> 100 µM	256 µg/mL (≈ 560 µM)	> 256 µg/mL	> 256 µg/mL	> 256 µg/mL	> 256 µg/mL	> 256 µg/mL
O=c1cc(Cn2cc(CNS(=O)(=O)c3ccc(Cl)cc3)nn2)c2ccc(O)cc2o1	47.9 µM	58.5 µM	> 100 µM	0.82 µM	81.9 µM	31.4 µM	–	–	–	–	–	–
O=c1cc(Cn2cc(CNS(=O)(=O)c3ccc(F)cc3)nn2)c2ccc(O)cc2o1	88.5 µM	> 100 µM	> 100 µM	24.9 µM	> 100 µM	76.7 µM	64 µg/mL (≈ 149 µM)	> 256 µg/mL	> 256 µg/mL	> 256 µg/mL	> 256 µg/mL	> 256 µg/mL
CCCCCCc1cn(Cc2cc(=O)oc3cc(O)ccc23)nn1	66.2 µM	59 µM	> 100 µM	58.5 µM	> 100 µM	61.6 µM	–	–	–	–	–	–
O=c1cc(Cn2cc(CNS(=O)(=O)c3ccc(F)cc3Cl)nn2)c2ccc(O)cc2o1	91.9 µM	74.9 µM	> 100 µM	1.45 µM	> 100 µM	74.8 µM	32 µg/mL (≈ 68.8 µM)	> 256 µg/mL	> 256 µg/mL	> 256 µg/mL	> 256 µg/mL	> 256 µg/mL
CCCCCc1ccc(-c2cn(Cc3cc(=O)oc4cc(O)ccc34)nn2)cc1	13.7 µM	24.6 µM	39.6 µM	–	50.4 µM	27.3 µM	8 µg/mL (≈ 20.5 µM)	> 256 µg/mL	> 256 µg/mL	> 256 µg/mL	> 256 µg/mL	> 256 µg/mL
O=c1cc(Cn2cc(CSC(=S)N3CCOCC3)nn2)c2ccc(O)cc2o1	70.2 µM	40.8 µM	≥ 100 µM	59.1 µM	56.3 µM	99.4 µM	32 µg/mL (≈ 76.5 µM)	> 256 µg/mL	> 256 µg/mL	> 256 µg/mL	> 256 µg/mL	> 256 µg/mL
O=c1cc(Cn2cc(CCCCl)nn2)c2ccc(O)cc2o1	30.1 µM	49.6 µM	59.8 µM	–	75.8 µM	> 100 µM	–	–	–	–	–	–
O=c1cc(Cn2cc(CCO)nn2)c2ccc(O)cc2o1	90.3 µM	> 100 µM	> 100 µM	–	> 100 µM	> 100 µM	–	–	–	–	–	–
CCCCc1ccc(-c2cn(Cc3cc(=O)oc4cc(O)ccc34)nn2)cc1	13.8 µM	39 µM	49.2 µM	–	69.8 µM	48.4 µM	64 µg/mL (≈ 170 µM)	> 256 µg/mL	> 256 µg/mL	> 256 µg/mL	> 256 µg/mL	> 256 µg/mL
O=c1cc(Cn2cc(CSC(=S)N3CCNCC3)nn2)c2ccc(O)cc2o1	96 µM	> 100 µM	> 100 µM	> 100 µM	> 100 µM	> 100 µM	16 µg/mL (≈ 38.3 µM)	> 256 µg/mL	> 256 µg/mL	> 256 µg/mL	> 256 µg/mL	> 256 µg/mL
O=c1cc(Cn2cc(C3CC3)nn2)c2ccc(O)cc2o1	91.7 µM	> 100 µM	> 100 µM	–	> 100 µM	> 100 µM	–	–	–	–	–	–
O=c1cc(Cn2cc(CCCO)nn2)c2ccc(O)cc2o1	96.2 µM	90.2 µM	> 100 µM	–	> 100 µM	> 100 µM	–	–	–	–	–	–
CC(O)c1cn(Cc2cc(=O)oc3cc(O)ccc23)nn1 (centres undefined)	> 100 µM	> 100 µM	> 100 µM	–	> 100 µM	> 100 µM	–	–	–	–	–	–
Cc1ccc2c(Cn3cc(CNc4ccc(-c5nc6ccc(C)cc6s5)cc4)nn3)cc(=O)oc2c1	46.2 µM	51.4 µM	≥ 100 µM	–	34.9 µM	94.7 µM	–	–	–	–	–	–
O=c1cc(Cn2cc(-c3ccc(Br)cc3)nn2)c2ccc(O)cc2o1	32.3 µM	40.2 µM	97.7 µM	–	52.9 µM	61.1 µM	256 µg/mL (≈ 643 µM)	> 256 µg/mL	> 256 µg/mL	> 256 µg/mL	> 256 µg/mL	> 256 µg/mL
O=c1cc(Cn2cc(CCCCO)nn2)c2ccc(O)cc2o1	> 100 µM	> 100 µM	> 100 µM	–	> 100 µM	> 100 µM	–	–	–	–	–	–
CC(C)(O/N=C(\C(=O)N[C@@H]1C(=O)N2C(C(=O)[O-])=C(C[n+]3ccccc3)CS[C@H]12)c1csc(N)n1)C(=O)O [CEFTAZIDIME]	–	–	–	–	–	–	256 µg/mL (≈ 468 µM)	> 256 µg/mL	4 µg/mL (≈ 7.32 µM)	16 µg/mL (≈ 29.3 µM)	0.5 µg/mL (≈ 0.915 µM)	64 µg/mL (≈ 117 µM)
O=C(O)c1cn(C2CC2)c2cc(N3CCNCC3)c(F)cc2c1=O [CIPROFLOXACIN]	–	–	–	–	–	–	0.5 µg/mL (≈ 1.51 µM)	> 256 µg/mL	< 0.125 µg/mL	< 0.125 µg/mL	< 0.125 µg/mL	0.25 µg/mL (≈ 0.754 µM)
